Measured values reported in ChEMBL document CHEMBL5038571, “Design and Synthesis of EZH2-Based PROTACs to Degrade the PRC2 Complex for Targeting the Noncatalytic Activity of EZH2” (J Med Chem, 2021).
Activity calls are given as the source filed them. The rule behind the calls is not given here.

Tests used:
[1] = biological target: T1, Protein cereblon/Histone-lysine N-methyltransferase EZH2 (Homo sapiens) (UniProt Q15910+Q96SW2); test: PROTAC activity at CRBN E3 ligase/EZH2 in PRC2 complex in human LNCaP cells assessed as induction of RbAp48 degradation by measuring reduction in RbAp48 protein level at 1 uM incubated for 48 hrs by Western blot analysis; format: cell-based
How it was run: (§1)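 Cancer cell lines exposed to 1 μM compound for 48 h. Lysates immunoblotted (SDS-PAGE, nitrocellulose, 5% milk block, primary antibody overnight at 4 °C) for EZH2, SUZ12, EED, RbAp48 and H3K27me3. Bands quantified by densitometry and normalized to GAPDH.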

[2] = test system: A549; test: Downregulation of CEP76 mRNA expression in human A549 cells at 10 uM incubated for 48 hrs by qRT-PCR analysis; format: functional, cell-based
How it was run: (§2)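 Cells treated 48 h. Total RNA extracted with Trizol, reverse-transcribed, and SYBR RT-qPCR run: 95 °C 30 s, then 40 cycles of 95 °C 6 s and 60 °C 20 s. mRNA normalized to the DMSO-treated group. Mean SD of three independent experiments, t-test versus DMSO.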

[3] = biological target: T1, Protein cereblon/Histone-lysine N-methyltransferase EZH2 (Homo sapiens); test: PROTAC activity at CRBN E3 ligase/EZH2 in PRC2 complex in human LNCaP cells assessed as induction of EZH2 degradation by measuring reduction in EZH2 protein level at 1 uM incubated for 48 hrs by Western blot analysis; format: cell-based; how it was run: as §1
[4] = biological target: T1, Protein cereblon/Histone-lysine N-methyltransferase EZH2 (Homo sapiens); test: PROTAC activity at CRBN E3 ligase/EZH2 in PRC2 complex in human WSUDLCL2 cells assessed as induction of EZH2 degradation at 1 uM incubated for 48 hrs by Western blot analysis relative to control; format: cell-based
How it was run: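 WSU-DLCL-2 cells exposed to 1 μM compound for 48 h, with DMSO-treated cells as control. Bands quantified by densitometry and normalized to GAPDH. Mean SD from three independent experiments, t-test versus DMSO.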

[5] = test system: MDA-MB-468; test: Downregulation of TACC3 mRNA expression in human MDA-MB-468 cells at 10 uM incubated for 48 hrs by qRT-PCR analysis; format: functional, cell-based; how it was run: as §2
[6] = test system: NCI-H1299; test: Downregulation of CHEK1 mRNA expression in human NCI-H1299 cells at 10 uM incubated for 48 hrs by qRT-PCR analysis; format: functional, cell-based; how it was run: as §2
[7] = test system: Pfeiffer; test: Antiproliferative activity against human Pfeiffer cells harboring EZH2-A677G mutant assessed as inhibition of cell growth incubated for 3 to 7 days by optical microscopic analysis (Rvb= 0.49 uM); format: functional, cell-based
[8] = test system: WSUDLCL2; test: Effect on Histone H3 methylation in human WSUDLCL2 cells assessed as reduction in H3K4me3 levels at upto 10 uM incubated for 48 hrs by Western blot analysis; format: functional, cell-based; details: dose microM <=10, time 48.0 hrs
How it was run: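 Lysates run on SDS-PAGE and transferred to nitrocellulose. Membranes blocked with 5% skim milk for 2 h, primary antibody applied overnight at 4 °C, then secondary antibody and chemiluminescent detection of histone H3 methylation marks.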

[9] = biological target: T1, Protein cereblon/Histone-lysine N-methyltransferase EZH2 (Homo sapiens); test: PROTAC activity at CRBN E3 ligase/EZH2 in PRC2 complex in human WSUDLCL2 cells assessed as downregulation of EED expression at 1 uM pretreated with GSK126 for 4 hrs followed by compound addition and measured after 48 hrs by Western blot analysis; format: cell-based
How it was run: (§3)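 WSU-DLCL-2 cells pretreated 4 h with the named inhibitor, then compound added and incubated a further 48 h. EZH2, SUZ12, EED and RbAp48 measured by western blot (nitrocellulose transfer, skim-milk block, primary antibody overnight at 4 °C, chemiluminescent detection).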

[10] = biological target: T1, Protein cereblon/Histone-lysine N-methyltransferase EZH2 (Homo sapiens); test: PROTAC activity at CRBN E3 ligase/EZH2 in PRC2 complex in human WSUDLCL2 cells assessed as downregulation of EED expression at 1 uM pretreated with lenalidomide for 4 hrs followed by compound addition and measured after 48 hrs by Western blot analysis; format: cell-based; how it was run: as §3
[11] = biological target: T1, Protein cereblon/Histone-lysine N-methyltransferase EZH2 (Homo sapiens); test: PROTAC activity at CRBN E3 ligase/EZH2 in PRC2 complex in human A2780 cells assessed as induction of EZH2 degradation by measuring reduction in EZH2 protein level at 1 uM incubated for 48 hrs by Western blot analysis; format: cell-based; how it was run: as §1
[12] = biological target: T1, Protein cereblon/Histone-lysine N-methyltransferase EZH2 (Homo sapiens); test: PROTAC activity at CRBN E3 ligase/EZH2 in PRC2 complex in human SU-DHL-6 cells assessed as induction of SUZ12 degradation by measuring reduction in SUZ12 protein level at 1 uM incubated for 48 hrs by Western blot analysis; format: cell-based
How it was run: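 Cells cultured in DMEM or RPMI 1640 with 10% FBS and 1% penicillin-streptomycin, 37 °C, 5% CO2; exposed to 1 μM compound for 48 h. Lysates run on SDS-PAGE and transferred to nitrocellulose. Blocked 2 h in 5% skim milk, primary antibody overnight at 4 °C, then secondary antibody. Chemiluminescent detection of PRC2 subunits and H3K27me3.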

[13] = biological target: T1, Protein cereblon/Histone-lysine N-methyltransferase EZH2 (Homo sapiens); test: PROTAC activity at CRBN E3 ligase/EZH2 in PRC2 complex in human WSUDLCL2 cells assessed as induction of RbAp48 degradation at 1 uM incubated for 48 hrs by Western blot analysis relative to control; format: cell-based
How it was run: (§4)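 WSU-DLCL-2 cells treated 48 h (1 μM for the single-concentration screen), lysed; SDS-PAGE, nitrocellulose transfer, 5% milk block, primary antibody 4 °C overnight, chemiluminescence. Bands quantified by densitometry, normalized to GAPDH, expressed relative to DMSO-treated cells; mean ± SD of three independent experiments, t-test.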

[14] = biological target: T1, Protein cereblon/Histone-lysine N-methyltransferase EZH2 (Homo sapiens); test: PROTAC activity at CRBN E3 ligase/EZH2 in PRC2 complex in human WSUDLCL2 cells assessed as downregulation of EED expression at 1 uM pretreated with MLN4924 for 4 hrs followed by compound addition and measured after 48 hrs by Western blot analysis; format: cell-based; how it was run: as §3
[15] = test system: A549; test: Downregulation of TACC3 mRNA expression in human A549 cells at 10 uM incubated for 48 hrs by qRT-PCR analysis; format: functional, cell-based; how it was run: as §2
[16] = biological target: T1, Protein cereblon/Histone-lysine N-methyltransferase EZH2 (Homo sapiens); test: PROTAC activity at CRBN E3 ligase/EZH2 in PRC2 complex in human WSUDLCL2 cells assessed as reduction in H3K27me3 level incubated for 48 hrs by Western blot analysis; format: cell-based; details: dose 1-10 µM; how it was run: as §4
[17] = biological target: T1, Protein cereblon/Histone-lysine N-methyltransferase EZH2 (Homo sapiens); test: PROTAC activity at CRBN E3 ligase/EZH2 in PRC2 complex in human WSUDLCL2 cells assessed as downregulation of EZH2 expression at 1 uM pretreated with GSK126 for 4 hrs followed by compound addition and measured after 48 hrs by Western blot analysis; format: cell-based; how it was run: as §3
[18] = test system: A549; test: Downregulation of CHEK1 mRNA expression in human A549 cells at 10 uM incubated for 48 hrs by qRT-PCR analysis; format: functional, cell-based; how it was run: as §2
[19] = test system: A549; test: Upregulation of CDKN2A mRNA expression in human A549 cells at 5 uM incubated for 48 hrs by qRT-PCR analysis; format: functional, cell-based
How it was run: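 A549 cells treated 48 h. Trizol RNA extraction, reverse transcription, SYBR qPCR (95 °C 30 s; 40 cycles of 95 °C 6 s, 60 °C 20 s). mRNA normalized to DMSO-treated cells; mean ± SD of three independent experiments.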

[20] = biological target: T1, Protein cereblon/Histone-lysine N-methyltransferase EZH2 (Homo sapiens); test: PROTAC activity at CRBN E3 ligase/EZH2 in PRC2 complex in human WSUDLCL2 cells assessed as induction of SUZ12 degradation at 1 uM incubated for 48 hrs by Western blot analysis relative to control; format: cell-based; how it was run: as §4

T1 sequence (Q15910 whole entry, looked up): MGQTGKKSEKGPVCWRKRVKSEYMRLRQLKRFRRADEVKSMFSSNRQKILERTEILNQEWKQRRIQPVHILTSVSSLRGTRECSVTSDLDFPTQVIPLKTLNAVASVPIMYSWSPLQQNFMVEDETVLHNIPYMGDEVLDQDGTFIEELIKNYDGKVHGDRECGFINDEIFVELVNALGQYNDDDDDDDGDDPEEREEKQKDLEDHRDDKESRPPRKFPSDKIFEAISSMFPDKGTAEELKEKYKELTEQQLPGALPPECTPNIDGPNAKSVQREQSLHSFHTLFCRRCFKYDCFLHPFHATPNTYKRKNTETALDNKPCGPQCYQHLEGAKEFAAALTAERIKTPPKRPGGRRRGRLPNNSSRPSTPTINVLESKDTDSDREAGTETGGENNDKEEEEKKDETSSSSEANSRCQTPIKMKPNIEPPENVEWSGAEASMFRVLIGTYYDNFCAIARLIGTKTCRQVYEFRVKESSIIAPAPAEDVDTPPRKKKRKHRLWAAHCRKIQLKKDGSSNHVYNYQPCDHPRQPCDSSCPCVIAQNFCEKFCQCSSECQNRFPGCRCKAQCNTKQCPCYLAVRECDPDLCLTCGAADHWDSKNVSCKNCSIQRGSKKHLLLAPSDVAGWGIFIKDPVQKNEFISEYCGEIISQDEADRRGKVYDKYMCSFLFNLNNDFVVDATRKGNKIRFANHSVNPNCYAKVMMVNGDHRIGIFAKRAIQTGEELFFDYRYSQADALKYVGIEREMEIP
T1 sequence (Q96SW2 whole entry, looked up): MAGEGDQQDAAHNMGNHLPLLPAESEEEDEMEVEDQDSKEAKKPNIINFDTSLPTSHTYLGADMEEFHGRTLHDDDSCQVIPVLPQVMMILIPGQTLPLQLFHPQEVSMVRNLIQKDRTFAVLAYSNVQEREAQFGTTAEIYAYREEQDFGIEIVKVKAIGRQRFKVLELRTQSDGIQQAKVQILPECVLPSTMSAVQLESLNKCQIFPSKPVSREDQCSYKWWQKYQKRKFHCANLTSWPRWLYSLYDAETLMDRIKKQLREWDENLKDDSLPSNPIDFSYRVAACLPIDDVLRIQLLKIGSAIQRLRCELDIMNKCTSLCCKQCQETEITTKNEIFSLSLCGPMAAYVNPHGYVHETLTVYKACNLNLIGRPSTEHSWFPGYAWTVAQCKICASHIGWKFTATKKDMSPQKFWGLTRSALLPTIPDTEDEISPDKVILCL

CCN(c1cc(-c2ccc(CN3CCN(CCCCCCCOc4cccc5c4C(=O)N(C4CCC(=O)NC4=O)C5=O)CC3)cc2)cc(C(=O)NCc2c(C)cc(C)[nH]c2=O)c1C)C1CCOCC1 (stereo not given)
Activity [1]: Active | Activity [2]: Active | Activity [3]: Active | Activity [4]: 72% | Activity [5]: Active | Activity [6]: Active | IC50 [7]: 210 nM | Activity [8]: inactive | Activity [9]: inactive | Activity [10]: inactive | Activity [11]: Active | Activity [12]: Active | Activity [13]: 74% | Activity [14]: inactive | Activity [15]: Active | Activity [16]: Dose-Dependent Effect | Activity [17]: inactive | Activity [18]: Active | Activity [19]: Active | Activity [20]: 81%
